Measured values reported in article PMC6437231 (Diabetes Therapy, 2019).

Tests used:
[1] = population PK model; ref [9]; cited from earlier work
[2] = cited from earlier work
[3] = format: in vivo, human; settings: final two-compartment model
In short: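 Plasma semaglutide (LC–MS/MS) from 353 subjects in 9 trials with s.c. and i.v. dosing. Mixed-effects two-compartment model with first-order absorption and elimination; i.v. doses treated as a central bolus. Log-normal inter-individual variability on ka, CL, Q, Vc and Vp; (weight/85 kg) exponent on CL, Q, Vc and Vp; product strength (1, 1.34, 3, 10 mg/mL) on ka. Covariates kept at 10% alpha; CWRES >6 excluded; log-additive residual error.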

[4] = format: in vivo, human; settings: one-compartment model, 7 multiple-dose trials, s.c.
In short: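 Steady-state s.c. plasma data from seven multiple-dose trials, with dose escalation 0.25 > 0.5 > 1.0 mg (one trial to 1.5 mg). One-compartment mixed-effects model parameterised as CL/F, V/F and ka, each with inter-individual variability. […] Log-additive residual error; values with CWRES >6 excluded.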

[5] = ref [6], cited from earlier work
[6] = system: plasma albumin; settings: ref [5]; cited from earlier work
[7] = s.c., trial 7 drug product strength
[8] = one-compartment model from phase 3a trials

dulaglutide
Greater CL compared to semaglutide [1]: approximately 50%
Interindividual variability, coefficient of variation (CV) for CL [1]: 40.5%
Lower volume of distribution compared to semaglutide [1]: 20%
Slower absorption compared to semaglutide [1]: approximately threefold

liraglutide
Elimination compared with semaglutide ([2]; population PK model, ref [10]): much faster elimination
Bioavailability after administration in the thigh versus the abdomen ([2]; ref [16]): slightly lower

CC[C@H](C)[C@H](NC(=O)[C@H](Cc1ccccc1)NC(=O)[C@H](CCC(=O)O)NC(=O)[C@H](CCCCNC(=O)COCCOCCNC(=O)COCCOCCNC(=O)CC[C@H](NC(=O)CCCCCCCCCCCCCCCCC(=O)O)C(=O)O)NC(=O)[C@H](C)NC(=O)[C@H](C)NC(=O)[C@H](CCC(N)=O)NC(=O)CNC(=O)[C@H](CCC(=O)O)NC(=O)[C@H](CC(C)C)NC(=O)[C@H](Cc1ccc(O)cc1)NC(=O)[C@H](CO)NC(=O)[C@H](CO)NC(=O)[C@@H](NC(=O)[C@H](CC(=O)O)NC(=O)[C@H](CO)NC(=O)[C@@H](NC(=O)[C@H](Cc1ccccc1)NC(=O)[C@@H](NC(=O)CNC(=O)[C@H](CCC(=O)O)NC(=O)C(C)(C)NC(=O)[C@@H](N)Cc1cnc[nH]1)[C@@H](C)O)[C@@H](C)O)C(C)C)C(=O)N[C@@H](C)C(=O)N[C@@H](Cc1c[nH]c2ccccc12)C(=O)N[C@@H](CC(C)C)C(=O)N[C@H](C(=O)N[C@@H](CCCNC(=N)N)C(=O)NCC(=O)N[C@@H](CCCNC(=N)N)C(=O)NCC(=O)O)C(C)C [semaglutide]
Central volume (Vc) ([3]; 9 trials, body weight 85 kg): 3.59 L
Peripheral volume (Vp) ([3]; 9 trials, body weight 85 kg): 4.10 L
Higher CL in subjects with type 2 diabetes compared to healthy subjects ([3]; 95% CI 9–16%): 12%
Body weight effect on Vc and Vp ([3]; exponent of (weight/85 kg)): 0.923
T2D effect on ka ([3]; factor, T2D vs normoglycaemia): 0.544
Injection site effect on F ([3]; factor, thigh vs abdomen): 0.883
Drug product strength effects on ka, 3 mg [3, 7]: 0.0526
Drug product strength effects on ka, 10 mg [3, 7]: 0.139
Bioavailability estimated by the final model ([3]; s.c., 95% CI 0.80–0.90): 85%
Lower bioavailability when using the thigh compared with the abdomen ([3]; s.c., 95% CI 0.84–0.92): 12%
Total volume of distribution (Vc + Vp) ([3]; typical subject with T2D, 85 kg): approximately 8 L
Absorption rate constant (ka) ([4]; 267 subjects): 0.0296 h⁻¹
Apparent clearance (CL/F), healthy volunteer with body weight of 85 kg [4]: 0.0415 L/h
CL/F for subject with T2D and body weight of 85 kg [5, 8]: 0.0478 L/h
Total volume/F (V/F) [5, 8]: 12.2 L
Inter-individual variability in clearance ([5]; phase 3 analysis, CV): 12.9%
Bound to plasma albumin [6]: more than 99%
